From PubChem
GPR7 antagonist – antagonists of human GPR7 (neuropeptides B/W receptor 1); AID 1861; P48145; inhibition, % at 4.4 µM; GPR7-expressing cells, fluorescence antagonist assay; 1.1% of 290,000 active; in the data active = inhibition above about 16%, passing the limit was not always enough;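 also: cells stimulated with the agonist NPW; 0% = agonist with vehicle and 100% = vehicle without agonist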
Target sequence (P48145 whole entry, looked up): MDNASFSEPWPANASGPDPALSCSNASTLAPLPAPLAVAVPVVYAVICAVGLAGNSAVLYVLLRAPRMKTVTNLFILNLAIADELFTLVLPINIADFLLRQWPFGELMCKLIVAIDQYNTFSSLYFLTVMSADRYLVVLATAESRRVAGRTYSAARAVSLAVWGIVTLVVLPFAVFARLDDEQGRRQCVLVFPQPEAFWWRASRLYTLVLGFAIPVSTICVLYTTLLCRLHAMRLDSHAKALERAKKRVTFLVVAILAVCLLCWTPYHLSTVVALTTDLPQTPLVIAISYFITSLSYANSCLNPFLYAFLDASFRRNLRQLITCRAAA
pCIP destab – compounds decreasing mouse p/CIP protein stability | Q05BA5 | decrease of EGFP signal, % at 10 µM | 0.01% of 290,000 active | F442A p/CIP-EGFP cells, EGFP fluorescence, 16 h;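 active = EGFP signal decrease of at least 30% at 10 µM or well 3 SD below plate mean, unless failing retest; inactive = the rest, including hits failing retest or dose response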
CHT inh – inhibits the human high affinity choline transporter; Q9GZV3; CHT-expressing cells, membrane potential dye, choline response; active compounds read low; B-score at 10 µM; 0.86% of 310,000 active;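 active = B-score over 3 SD under the library average, and starting fluorescence ratio not unusually high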;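 also: choline stimulus applied at its EC90 after an EC20 pre-addition; B-score computed on integrated fluorescence ratio after choline addition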
CHT PAM – allosteric activators of human choline transporter CHT; AID 488977; 0.49% of 310,000 active; CHT-expressing cells, membrane potential dye, choline EC20; active compounds read high; LV-AA mutant CHT in HEK293 cells; B-score at 10 µM;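 active = initial fluorescence not abnormally high and integrated response B-score, plate-corrected, over 3 SD above library mean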
T cell HTS – T cell immune modulation candidate; response (vesicle binding), % at 7 µM; AID 2052; 0.068% of 330,000 active; 2C CD8+ T cell-vesicle binding, flow cytometry; active compounds read low;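 active = response, share of CD8 T cells binding vesicles, and their 90th percentile fluorescence all below set limits, cut at about 80% in these data, passing the limit was not always enough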;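 also: values below 100% mean blocked vesicle binding to the CD8+ T cells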
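System: murine 2C transgenic CD8+ T lymphocytes; also added: QL9-loaded Drosophila micro-vesicles; times: binding 1.5 h at 37 °C; measured by: flow cytometry, PE anti-B7-1 (FL2) versus Alexa647 anti-CD8 (FL8), PFA-fixed; control set: Peptide-free naked vesicles (low) and QL9 vesicles with 0.7% DMSO vehicle (high)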
Pemphigus Ab inh – human desmoglein-3 autoantibody binding inhibition | 0.48% of 310,000 active | binding (percent of control), % at 10 µM | DSG3-coupled beads, scFv-anti-DSG3-GFP binding, flow cytometry; active compounds read low;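 active = binding more than 3 SD below its plate's average and above zero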;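 also: hits lower antibody fragment binding to DSG3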
CHT block conf – human CHT inhibition, confirmatory screen. shares compounds with CHT inh. CHT-expressing cells, choline membrane potential dye; LV-to-AA substituted CHT, HEK293 cells. CHT activity remaining % of control (active compounds read low), % at 10 µM. 70% of 2,400 active. AID 493221;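 active = choline transporter activity left, mean of duplicates at 10 µM, below buffer-only control mean minus 3 SD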;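 also: depolarization triggered by choline at its EC90 following an EC20 pre-addition; 0% = hemicholinium-3 full block and 100% = buffer-only control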
HEK293 MPD ctr – CHT inhibitor counter-screen hit in parental HEK293 cells | 4% of 2,400 active | membrane potential ratio readout (active if shifted either direction beyond buffer ±3SD; no single direction) at 10 µM | membrane potential dye, choline response; active = decrease or increase beyond buffer ±3SD | shares compounds with CHT inh | AID 493222;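 also: parental cells lack the transporter so any hit is non-specific; ratio is peak minus trough fluorescence over baseline after EC90 choline challenge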
An asterisk follows results filed as active; i = inactive; . = not tested or not shown. Most compounds without a hit are left out; they make up all but 2.3% or so of the library.

SMILES | GPR7 antagonist | pCIP destab | CHT inh | CHT PAM | T cell HTS | Pemphigus Ab inh | CHT block conf | HEK293 MPD ctr
CN(C)C(=O)c1c(NC(=O)c2ccccc2)sc2c1CCC2 | -9.2 | 1.6 | i | i | 624.4 | 101.9 | . | .
O=S(=O)(c1ccc2ccccc2c1)N1CCN=C1SCc1cccnc1 | -0.2 | 11.3 | -5.01* | i | 312.6 | 97.0 | i | i
Cc1cc(C)n2c(SCC(=O)NC3CCCCC3C)nnc2n1 (centres undefined) | -2.0 | -3.5 | -5.39* | i | 486.2 | 97.4 | 70.5%* | i
O=C(Nc1ccncc1)C1CCN(S(=O)(=O)c2ccc(Cl)c(C(F)(F)F)c2)CC1 | . | . | . | . | 292.3 | . | . | .
CCCCOc1ccc(C(=O)Nc2ccc(SC(F)F)cc2)cc1OC | -7.9 | 3.0 | i | i | 170.8 | 88.6 | . | .
CC1CCN(CCNC(=O)C2CCCN(c3ncnc4c3nc3n4CCCCC3)C2)CC1 (centres undefined) | -2.0 | 0.0 | -10.5* | i | 513.9 | 96.6 | 32.1%* | i
CCCC(=O)Nc1ccc(NC(=O)c2ccccn2)cn1 | 4.0 | -9.4 | i | i | 484.9 | 100.3 | . | .
CC1(C)c2cc(Cl)ccc2-n2c1cc(O)c(-c1ccccc1)c2=O | -3.5 | -5.6 | -6.04* | i | i | 113.0 | 44.3%* | i
CN(Cc1ccccc1)C(=O)COC(=O)COc1ccc(C#N)cc1 | -8.0 | -2.5 | -5.27* | i | 107.4 | 117.7 | 64.7%* | i
O=C(O)c1ccccc1NSc1ccccc1[N+](=O)[O-] | -5.3 | -4.6 | -5.41* | i | 242.5 | 84.1 | 62.2%* | i
Cc1ccc(NC(=O)COC(=O)CN2C(=O)COc3ccccc32)cc1 | -1.9 | 2.5 | -4.96* | i | 110.4 | 98.8 | 43.0%* | i
C=CCN(CC=C)CC(=O)Nn1c(C)ccc1C | . | . | . | . | . | 93.4 | . | .
CC(=O)c1cccc(NC(=O)c2ccc3c(c2)C(=O)N(Cc2cccnc2)C3=O)c1 | -3.9 | -1.8 | i | i | 223.0 | 103.7 | . | .
O=C(O)c1ccc(/C=C2\COc3ccccc3C2=O)cc1 | -11.7 | -19.7 | -6.76* | i | 368.2 | . | 33.4%* | i
CC(C)(C)CC(C)(C)NCC(O)COc1c(F)cc(Br)cc1F (centres undefined) | 14.6 | -2.5 | -5.53* | i | 367.4 | 103.3 | 60.1%* | -9.05*
Cc1nnc2n(-c3ccccc3)c(=O)c3c4c(sc3n12)COC(C)(C)C4 | 0.3 | -0.4 | i | i | 356.5 | . | . | .
COc1ccc(CNc2nc3ccccc3n2CCN2CCCCC2)c(OC)c1 | 10.3 | 7.2 | i | i | 608.8 | 109.6 | . | .
Cc1ccc(S(=O)(=O)N2[C@@H](c3ccc(Cl)cc3)C(C(=O)O)=CC[C@H]2c2ccc(Cl)cc2)cc1 | . | . | -5.7* | i | 857.8 | . | 61.6%* | i
CCOc1ccc2c(S(=O)(=O)O)cccc2c1[N+](=O)[O-] | . | . | . | . | . | 123.9 | . | .
O=C(CCl)Nc1cc(S(=O)(=O)N2CCCCCC2)ccc1Cl | -6.3 | -1.8 | i | i | 272.1 | 85.8 | . | .
O=C(C[C@@H]1C[C@H]2c3cc(NC(=O)c4cccnc4)ccc3O[C@H]2[C@H](CO)O1)NCc1ccc(Oc2ccccc2)cc1 | . | . | . | . | . | 100.0 | . | .
Cc1cc(N2CCCC2)nc(-c2ccccc2O)n1 | 3.3 | -1.4 | i | i | 242.7 | 102.3 | . | .
Nc1n[nH]c(N)c1N=Nc1cccc(F)c1 | -13.2 | -1.2 | i | i | 338.2 | 94.4 | . | .
Nc1c(C(=O)c2ccccc2)oc2ccc(Br)cc12 | 13.8 | -7.8 | i | i | 322.1 | 89.9 | . | .
COc1ccccc1N1CC(C(=O)OCC(=O)c2c(N)n(C)c(=O)n(C)c2=O)CC1=O (centres undefined) | . | . | . | . | . | 101.7 | . | .
SMILES | GPR7 antagonist | pCIP destab | CHT inh | CHT PAM | T cell HTS | Pemphigus Ab inh | CHT block conf | HEK293 MPD ctr
O=S(CC(O)c1ccccc1)c1ccccc1 (centres undefined) | . | . | . | . | . | 109.0 | . | .
CCCCCCCCCCCC1N=C(N)NC(CCCO)=C1C(=O)OC (centres undefined) | . | . | . | . | . | 109.1 | . | .
CCN(CC)C(=O)C1=C(C)N(CCC2=CCCCC2)C(=O)C(CC(=O)NCCCN(C)C)C1 (centres undefined) | . | . | . | . | . | 103.2 | . | .
Cc1cc(C)cc(NS(=O)(=O)c2cnc(Cl)c(Cl)c2)c1 | -10.7 | -0.9 | -8.01* | i | 277.1 | 98.9 | 52.0%* | i
COc1ccc(S(=O)(=O)N2CCOC2CNC(=O)C(=O)NCc2ccc3c(c2)OCO3)cc1C (centres undefined) | . | . | . | . | . | 102.4 | . | .
Cc1ccc2c(c1)N(CCCC(=O)NCC1COc3ccccc3O1)C(=O)CO2 (centres undefined) | 6.7 | -10.2 | -8.86* | i | 201.9 | 100.3 | 20.6%* | i
O=C(Nc1ccc(Cl)cn1)C1CCCN(c2ncnc3c2nc2n3CCCCC2)C1 (centres undefined) | -4.9 | -11.5 | -6* | i | 480.5 | . | 31.8%* | i
CN1Cc2sc(N)c(C#N)c2CC1(C)C | -11.5 | -20.1 | -8.96* | i | 240.6 | 98.8 | 32.9%* | i
CCc1ccccc1-n1nnc(-c2ccccc2)n1 | 0.9 | 6.9 | -5.45* | i | 982.6 | 101.4 | i | i
CCOc1ncccc1C(=O)NCC1COc2ccccc2O1 (centres undefined) | -14.9 | -1.8 | -5.16* | i | 286.1 | 109.0 | 67.1%* | i
O=C(Nc1nccs1)C1CCN(S(=O)(=O)c2c(Cl)cccc2Cl)CC1 | -4.4 | 4.3 | -5.88* | i | 308.2 | 101.2 | i | i
O=c1c2ccccc2oc2ccc(-c3ccc4cc[nH]c4c3)cc12 | . | . | . | . | 263.7 | 105.4 | . | .
CN1CCN(CC(C)(C)NS(=O)(=O)c2ccc(Cl)cc2)CC1 | 3.0 | -4.9 | i | i | 245.3 | 128.0 | . | .
C=CC[C@@H](CC(=O)N(CCO)Cc1ccccc1)C(=O)NC[C@H](OC(=O)[C@@H](CC=C)Cc1ccc(F)cc1)c1ccccc1 | . | . | . | . | 387.8 | 98.7 | . | .
CCN1C(=O)[C@H]2[C@@H](c3ccc(C)cc3)N[C@]3(CCCN(Cc4ccc(F)cc4)C3=O)[C@H]2C1=O | . | . | . | . | . | 111.1 | . | .
O=C(CCl)NC(Cc1ccccc1)C(=O)OCC(=O)c1ccc(-c2ccccc2)cc1 (centres undefined) | . | . | . | . | . | 87.5 | . | .
O=C(CS(=O)c1ccc(C(F)(F)F)cc1[N+](=O)[O-])Oc1ccccc1 (centres undefined) | 13.8 | -8.9 | -4.98* | i | 178.6 | 108.2 | -5.7%* | i
COC(=O)C1(CC2CC(c3cccc(Br)c3)=NO2)CCN(C(=O)OC(C)(C)C)CC1 (centres undefined) | 5.5 | 8.2 | -4.99* | i | 346.4 | 100.5 | i | i
